How the values were obtained:
[1] = molecular target: T1, Alpha-1D adrenergic receptor (Homo sapiens, UniProt P25100); experiment: Binding affinity towarda alpha-1D adrenergic receptor
T1 sequence (P25100 whole entry): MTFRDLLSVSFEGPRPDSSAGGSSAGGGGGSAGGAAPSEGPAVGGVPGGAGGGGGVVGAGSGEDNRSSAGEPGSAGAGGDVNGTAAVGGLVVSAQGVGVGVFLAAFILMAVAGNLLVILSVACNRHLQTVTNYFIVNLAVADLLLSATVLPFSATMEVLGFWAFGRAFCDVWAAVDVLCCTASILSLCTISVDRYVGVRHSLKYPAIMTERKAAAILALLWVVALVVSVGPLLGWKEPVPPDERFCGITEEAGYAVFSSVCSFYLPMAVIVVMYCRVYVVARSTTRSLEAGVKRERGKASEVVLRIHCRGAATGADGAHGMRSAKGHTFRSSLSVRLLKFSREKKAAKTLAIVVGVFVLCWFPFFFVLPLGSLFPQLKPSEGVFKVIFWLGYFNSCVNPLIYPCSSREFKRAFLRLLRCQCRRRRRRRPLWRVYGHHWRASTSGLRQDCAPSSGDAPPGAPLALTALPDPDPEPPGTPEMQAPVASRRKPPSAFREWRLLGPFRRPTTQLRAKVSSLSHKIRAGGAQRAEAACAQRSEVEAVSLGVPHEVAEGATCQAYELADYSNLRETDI
How it was run: (§1)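 Membranes from CHO cells stably expressing each human α1-adrenoceptor subtype, incubated in 50 mM Tris pH 7.4 with 0.2 nM [3H]prazosin and competing drugs (1 pM–10 µM), 30 min at 25 °C. Nonspecific binding with 10 µM phentolamine. Stopped with ice-cold Tris and filtration through 0.2% PEI-pretreated filters.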

[2] = molecular target: T2, Alpha-1A adrenergic receptor (Homo sapiens, UniProt P35348); experiment: Binding affinity was determined on human cloned Alpha-1A adrenoceptor; how it was run: as §1
T2 sequence (P35348 whole entry): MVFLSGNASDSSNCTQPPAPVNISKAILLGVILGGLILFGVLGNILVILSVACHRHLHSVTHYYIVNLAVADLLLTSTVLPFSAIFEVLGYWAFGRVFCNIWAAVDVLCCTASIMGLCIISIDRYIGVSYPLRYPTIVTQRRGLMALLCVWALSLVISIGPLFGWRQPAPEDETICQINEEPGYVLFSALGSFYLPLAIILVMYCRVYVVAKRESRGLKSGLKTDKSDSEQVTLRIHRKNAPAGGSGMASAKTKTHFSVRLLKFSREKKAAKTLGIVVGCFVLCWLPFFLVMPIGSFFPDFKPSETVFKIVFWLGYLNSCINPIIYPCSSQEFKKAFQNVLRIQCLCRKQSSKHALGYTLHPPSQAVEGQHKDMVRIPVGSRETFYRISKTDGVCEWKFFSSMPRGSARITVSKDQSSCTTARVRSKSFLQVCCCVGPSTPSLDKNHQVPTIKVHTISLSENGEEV

[3] = molecular target: T3, Alpha-1B adrenergic receptor (Homo sapiens, UniProt P35368); experiment: Binding affinity was determined on human cloned alpha-1B adrenergic receptor; how it was run: as §1
T3 sequence (P35368 whole entry): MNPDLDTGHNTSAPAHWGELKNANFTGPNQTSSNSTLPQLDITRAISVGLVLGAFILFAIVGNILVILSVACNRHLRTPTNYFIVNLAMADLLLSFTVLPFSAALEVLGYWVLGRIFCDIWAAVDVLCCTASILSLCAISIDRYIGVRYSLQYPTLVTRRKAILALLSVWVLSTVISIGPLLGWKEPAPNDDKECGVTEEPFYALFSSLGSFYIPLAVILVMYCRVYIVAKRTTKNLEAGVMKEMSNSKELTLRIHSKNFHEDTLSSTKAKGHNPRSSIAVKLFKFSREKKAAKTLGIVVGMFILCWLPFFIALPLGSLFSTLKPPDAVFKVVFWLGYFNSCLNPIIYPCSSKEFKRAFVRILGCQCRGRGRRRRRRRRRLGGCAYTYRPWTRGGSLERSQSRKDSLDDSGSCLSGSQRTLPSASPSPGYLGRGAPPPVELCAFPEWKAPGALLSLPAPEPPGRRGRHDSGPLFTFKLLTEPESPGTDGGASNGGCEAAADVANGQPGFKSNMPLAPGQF

[4] = molecular target: T4, 5-hydroxytryptamine receptor 1A (Rattus norvegicus, UniProt P19327); experiment: Binding was determined on 5-hydroxytryptamine 1A receptor in rat hippocampal membranes; type: cell membranes, Hippocampus
T4 sequence (P19327 whole entry): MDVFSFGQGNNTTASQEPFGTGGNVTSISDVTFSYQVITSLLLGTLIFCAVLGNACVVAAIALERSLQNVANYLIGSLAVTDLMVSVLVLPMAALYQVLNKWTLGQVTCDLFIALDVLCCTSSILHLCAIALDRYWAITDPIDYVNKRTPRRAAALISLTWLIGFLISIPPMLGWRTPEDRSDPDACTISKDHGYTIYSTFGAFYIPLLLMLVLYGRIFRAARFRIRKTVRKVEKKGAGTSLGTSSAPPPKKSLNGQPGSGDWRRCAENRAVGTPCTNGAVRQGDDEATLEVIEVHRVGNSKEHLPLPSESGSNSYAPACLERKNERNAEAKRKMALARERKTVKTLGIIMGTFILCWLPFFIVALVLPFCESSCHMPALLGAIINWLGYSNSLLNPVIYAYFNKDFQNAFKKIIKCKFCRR
How it was run: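 Hippocampus from male Wistar Hannover rats, homogenized in 50 mM Tris pH 7.6, washed, and preincubated 10 min at 37 °C. Ki given as mean ± SEM.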

Compound | Ki [1] | Ki [2] | Ki [3] | Ki [4]
COc1cccc(C2CCC(N3CCN(c4ccccc4OC)CC3)CC2)c1 (stereo in doubt; trans) | 4.49 nM | 4.98 nM | 43.3 nM | 0.02 nM
COc1cccc(C2CCC(NCCOc3ccccn3)CC2)c1 (stereo in doubt) | 142 nM | 201 nM | 332 nM | 17 nM
COc1cccc2c1CCCC2CCCNCCOc1ccccn1 (stereo not drawn) | 12.7 nM | 0.55 nM | 26.4 nM | 0.54 nM
COc1cccc(C2CCC(N3CCN(c4ccccn4)CC3)CC2)c1 (trans isomer) | 118 nM | 33 nM | 53.1 nM | 0.028 nM

Other lines, results leading:

Ki [1] | Ki [2] | Ki [3] | Ki [4] | Compound
83.2 nM | 14.6 nM | 270 nM | 0.19 nM | COc1cccc2c(CCCNCCOc3ccccn3)cccc12
12.6 nM | 1.62 nM | 4.21 nM | 0.38 nM | COc1cccc2c(CCCN3CCN(c4ccccn4)CC3)cccc12
5.95 nM | 0.33 nM | 7.88 nM | 0.48 nM | COc1cccc2c1CCCC2CCCN1CCN(c2ccccn2)CC1 (stereo not drawn)

— ChEMBL document CHEMBL1134307, “trans-4-[4-(Methoxyphenyl)cyclohexyl]-1-arylpiperazines: a new class of potent and selective 5-HT(1A) receptor ligands as conformationally constrained analogues of 4-[3-(5-methoxy-1,2,3,4-tetrahydronaphthalen-1-yl)propyl]-1-arylpiperazines” (J Med Chem, 2001)
